Compound activity as filed in PubChem.
Cav32 inh – human Cav3.2 channel inhibition, primary screen. O95180. Cav3.2-expressing cells, Fluo-4 calcium fluorescence FDSS; hits give low values. B-score at 10 µM. 4% of 100,000 active. AID 449739;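 active means single-dose well whose peak fluorescence ratio is a statistical outlier from its plate by either plate-standardised score or position-corrected B-score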
Rev-RRE block – inhibitors of HIV-1 Rev-RRE RNA interaction; Rev peptide-RRE RNA binding, FRET; inhibition, % at 8 µM; 0.79% of 97,000 active; AID 704;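 active means inhibition above the screen-wide mean plus 3 SD, cut at about 35% in these data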
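System: Cy5-labelled duplex RRE RNA binding fluorescein-labelled HIV Rev peptide; Signal: fluorescein-to-Cy5 FRET, 480 nm excitation; Also added: labelled Rev peptide; Compound: one concentration, 8 µM nominal; Buffer or medium: HEPES pH 7.5 salt buffer with EDTA; Read-out: % inhibition of FRET ratio versus controls; Schedule: 5 min preincubation and 15 min binding, 25 °C.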
CYP2C19 inhib – blocks human cytochrome P450 2C19 | 21% of 96,000 active | inhibition, % at 5 µM | AID 778 | P33261 | CYP2C19 Supersomes, luciferin-H EGE luminescence, 30 min;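 active means CYP2C19 inhibition above a set limit at 5 µM in the primary screen, cut at about 50% in these data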
CYP2C19 activ – increases human CYP2C19 enzyme activity. 96,000 tested, under 10 active. AID 1025. activation factor at 5 µM. recombinant CYP2C19, luciferin-H EGE luminescence; hits give high values; 0 = fully inhibited enzyme, 1 = untreated enzyme;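 active means activation factor of at least 2 at 5 µM in the primary screen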
CYP2C9 inhib – inhibitors of human CYP2C9; CYP2C9 Supersomes, luciferin-H conversion, luminescence; 20% of 96,000 active; AID 777; P11712; inhibition, % at 5 µM;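 active means blocking of liver enzyme CYP2C9 beyond about 50% at 5 µM, limit read from the data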
Target sequence (P11712 whole entry, looked up): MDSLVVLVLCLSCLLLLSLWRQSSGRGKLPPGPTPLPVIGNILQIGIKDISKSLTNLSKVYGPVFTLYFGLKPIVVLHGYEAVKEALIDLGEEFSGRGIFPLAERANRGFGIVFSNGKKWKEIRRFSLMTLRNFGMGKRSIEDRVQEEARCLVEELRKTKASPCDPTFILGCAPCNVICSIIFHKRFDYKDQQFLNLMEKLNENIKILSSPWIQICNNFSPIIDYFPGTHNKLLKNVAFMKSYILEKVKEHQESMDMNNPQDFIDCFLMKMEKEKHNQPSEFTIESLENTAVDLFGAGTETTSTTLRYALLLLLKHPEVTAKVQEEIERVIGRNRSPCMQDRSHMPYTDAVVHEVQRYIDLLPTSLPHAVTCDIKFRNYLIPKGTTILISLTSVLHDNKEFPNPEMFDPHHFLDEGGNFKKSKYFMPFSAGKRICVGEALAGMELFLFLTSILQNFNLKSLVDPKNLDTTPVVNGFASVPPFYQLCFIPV
CYP2C9 activ – CYP2C9 (human) activation; recombinant CYP2C9, luciferin-H conversion, luminescence; hits give high values; factor 1 = untreated enzyme, 0 = blocked; activation factor at 5 µM; 1.4% of 96,000 active;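 active means activation factor of 2 or more for CYP2C9 at a 5 µM dose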
Of the large screens only hits and unclear results are named; the others gave an inactive call. Sampled rows, rich in hits. Any-hit rate of the full collection: about 27%.

Cc1ccc(C)n1C1CCS(=O)(=O)C1 (configuration not stated)	none
Cc1cccc2cc(C#N)c(NCCCn3ccnc3)nc12	CYP2C19 inhib 98, CYP2C9 inhib 98
COc1cccc(C2=NOC(C(=O)N3CCN(c4ccccc4)CC3)C2)c1OC (configuration not stated)	none (no result: CYP2C19 inhib, CYP2C19 activ, CYP2C9 inhib, CYP2C9 activ)
O=C(Nc1cccc(Cl)c1)c1ccncc1	CYP2C19 inhib 68
Cc1cccc(NC(=O)c2cc(NC(=O)c3ccco3)ccc2N2CCCCC2)c1	none
CCCC(=O)Nc1cc(C)c(NC(=O)c2ccccn2)cn1	CYP2C19 inhib 54
CCOC(=O)c1ccc(N2C(=O)c3n[nH]c(C)c3C2c2ccc(OC)cc2)cc1 (configuration not stated)	CYP2C19 inhib 90, CYP2C9 inhib 93
COC(=O)c1[nH]c2ccc(C)cc2c1NS(=O)(=O)c1ccc(F)c(C)c1	CYP2C19 inhib 76, CYP2C9 inhib 52 (no result: Cav32 inh)
COc1ccc(C2/C=C\CN(C(=O)c3ccc(C)cc3)[C@H](Cc3ccccc3)C(=O)N2Cc2ccc(F)cc2)cc1 (some centres not stated)	none (no result: Rev-RRE block, CYP2C19 inhib, CYP2C19 activ, CYP2C9 inhib, CYP2C9 activ)
CCOC(=O)c1c(NC(=O)Cn2nnc3ccccc32)sc2c1CCC(C)C2 (configuration not stated)	CYP2C19 inhib 61, CYP2C9 inhib 88
CCOC(=O)C(CC)n1nc(C)n2c(cc3sccc32)c1=O (configuration not stated)	none (no result: Rev-RRE block)
CCCc1nc2ccccc2[nH]1	none
CC(C)CN1C(=O)NC(NC(=O)c2cccnc2)(C(F)(F)F)C1=O (configuration not stated)	none
Cc1noc(C)c1S(=O)(=O)N(CC(=O)N1CCn2c1nc1ccccc12)c1ccc(C(C)C)cc1	CYP2C19 inhib 58, CYP2C9 inhib 87
O=C(O)CCCC[C@@H]1SC[C@@H]2NC(=O)N[C@@H]21	none (no result: Rev-RRE block, CYP2C19 inhib, CYP2C19 activ, CYP2C9 inhib, CYP2C9 activ)
COc1cccc(CNCCNC(=O)c2nonc2N)c1	none
CCOc1ccc(S(=O)(=O)n2nnc3ccccc32)cc1C	none (no result: Cav32 inh)
COc1ccc2c(CC(=O)OCC(=O)NC(=O)c3cccn3C)coc2c1	none
CC(=O)c1ccc(NS(=O)(=O)c2ccccc2)cc1	CYP2C19 inhib 61.1, CYP2C9 inhib 78.7
FC(F)(F)c1ccc(CN2C[C@@H]3C(c4ccc(Cl)nc4)C4(c5ccccc5)CC3(C4)[C@H]2c2ccccc2)cc1 (some centres not stated)	none (no result: Rev-RRE block, CYP2C19 inhib, CYP2C19 activ, CYP2C9 inhib, CYP2C9 activ)
CCOC(=O)c1[nH]c(C)c(C(=O)N2CCN(c3ccccc3)CC2)c1C	CYP2C9 inhib 54.6
Cc1ccc2cc(C)c3nnc(SCC(=O)Nc4nc5c(s4)CCCC5)n3c2c1C	Cav32 inh -5.3, CYP2C9 inhib 50
CC(O)(CS(=O)(=O)Cc1ccccc1Cl)C(=O)Nc1cccc(C(F)(F)F)c1 (configuration not stated)	CYP2C19 inhib 54
COCCn1nnnc1C(c1cc(OC)ccc1OC)N1CCc2ccccc2C1 (configuration not stated)	CYP2C19 inhib 59 (no result: Rev-RRE block)
CCN(CC)c1ccc(CN(C(=O)c2ccco2)C2CCS(=O)(=O)C2)cc1 (configuration not stated)	CYP2C19 inhib 57, CYP2C9 inhib 58 (no result: Cav32 inh)
Cc1nnc(SCCn2c(Br)nc3c2c(=O)n(C)c(=O)n3C)s1	CYP2C19 inhib 80.2
CCn1c(=O)cc(SCC(=O)N2CCN(c3ccccn3)CC2)c2ccccc21	CYP2C19 inhib 72, CYP2C9 inhib 51 (no result: Cav32 inh, Rev-RRE block)
Cc1cc(C(=O)NCc2cc(C(=O)O)oc2C)c(C)o1	none
COc1cccc(/C=N/NC(=O)CSCC(=O)Nc2ccccc2)c1O	none
O=C(COC(=O)C1CC2C=CC1C2)NCc1ccco1 (configuration not stated)	CYP2C19 inhib 64.0
Cc1cccc2c(=O)oc(-c3ccc4c(c3)C(=O)N(CC3CCCO3)C4=O)nc12 (configuration not stated)	none (no result: Cav32 inh, CYP2C19 inhib, CYP2C19 activ, CYP2C9 inhib, CYP2C9 activ)
CC(C)(C)c1nn(-c2ccccc2)c2[nH]c(=O)c(CNc3ccc4c(c3)OCCO4)cc12	none
Cc1ccc(C2CN(C)C3(C(=O)Nc4ccccc43)C23COc2ccccc2C3=O)cc1 (configuration not stated)	none (no result: Cav32 inh)
CCOc1cc(CNc2ccc3c(c2)CCC3)ccc1O	CYP2C19 inhib 91, CYP2C9 inhib 77
